MLL AF4-AF9 inh = MLL-AF4/AF9 protein interaction inhibition. AlphaScreen, biotin-AF4 peptide binding to FLAG-AF9. inhibition, % at 10 µM. 350,000 compounds, 0.47% hits;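 active means every replicate reaching a set inhibition limit, whatever the replicate mean, cut at about 25% in these data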;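 further: 0% = plate neutral control median and 100% = total signal loss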
ERAP1 HTS inh = ERAP1 (human) enzyme inhibition | Q9NZ08 | recombinant ERAP1, Leu-AMC fluorescence, 60 min | inhibition, % at 10.7 µM | 340,000 compounds, 0.15% hits | AID 652197;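 active means mean replicate inhibition of at least 30%, or all replicates individually reaching that 30% level; inactive means mean below 30% and not every replicate reaching it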;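 further: 0% = neutral control wells and 100% = L-leucinethiol positive control wells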
SIRT5 inh = inhibitors of human sirtuin-5 desuccinylase; Purified SirT5, succinyl-peptide AMC, trypsin-coupled fluorescence; inhibition, % at 15 µM; 330,000 compounds, 1.1% hits; in the data active means inhibition above about 15%
S100A4 inh HTS = S100A4-myosin IIA interaction inhibition | P26447 | S100A4/TAMRA-MyoIIA peptide fluorescence polarization | inhibition, % at 10.7 µM | 360,000 compounds, 0.14% hits | AID 652163;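 active means mean inhibition of at least 70% across replicates, with every replicate also reaching that level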
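Assay system: human S100A4 monomer with TAMRA-labelled myosin IIA peptide / Buffer or medium: Calcium-containing HEPES buffer, pH 7.2 / Reagent: TAMRA-labelled myosin IIA heavy-chain peptide probe, 5 nM / Compound: one dose per compound / Timing: polarization read 5 min after assay mix addition, stable 5–60 min / Benchmarks: neutral control DMSO, positive control TFP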
E-selectin induc = induces E-selectin expression in human endothelial cells; P16581; HUVEC E-selectin immunofluorescence imaging; normalized: neutral wells 0, TNF-alpha wells 100; activation, % at 7.58 µM; 260,000 compounds, 0.37% hits; AID 686992;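 active means mean E-selectin-positive cell signal at least 10% of the positive control, reached in at least 60% of replicates, without over 20% cell loss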
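Assay system: HUVEC primary endothelial cells. Input: 3,000 HUVEC seeded per well. Doses: one compound dose added by pin transfer. Read-out basis: % PE-positive cells. Benchmarks: TNF-alpha high, DMSO low. Detection: immunofluorescence imaging. Buffer or medium: EGM-2, gelatin.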
rRNA inh HTS = inhibits bacterial ribosomal RNA function over humanized ribosomes | E. coli WT GFP vs humanized-ribosome RFP mutants, fluorescence, 24 h; active compounds read low; DMSO median 0, no signal -100 | GFP signal change (wild-type ribosome), % (concentration not given with the values) | 350,000 compounds, 1.6% hits | AID 720706;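 active means significant combined selectivity score with lowered wild-type GFP, culture density cut under 30%, mutant RFP and density less affected; inactive means any of these conditions unmet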
* = called active by the depositor; nt = no result shown. Most compounds without a hit are left out; they make up all but 3.4% or so of the library.

SMILES	MLL AF4-AF9 inh	ERAP1 HTS inh	SIRT5 inh	S100A4 inh HTS	E-selectin induc	rRNA inh HTS
COc1ccccc1NC(=O)N(C)C[C@H]1Oc2ncc(C#CC(C)C)cc2C(=O)N([C@@H](C)CO)C[C@@H]1C	0	0	16*	4	0	-5
CCCN1[C@@H]2Cn3c(ccc(-c4cccnc4)c3=O)[C@H]1[C@@H](C(=O)NCCc1cn(C)cn1)[C@@H]2CO	-2	31*	-3	1	1	2
C[C@@H](NC(=O)C[C@@H]1C[C@@H]2c3cc(NC(=O)Nc4ccccc4F)ccc3O[C@@H]2[C@@H](CO)O1)c1ccccc1	-1	0	1	4	11	-2
CC(C)(C)c1ccc(NC(=S)NCCc2ccccn2)cc1	nt	8	1	0	0	-41*
O=C(Sc1ccccc1)c1cccc(Cn2cc(C(F)(F)F)ccc2=O)c1	0	0	-4	-4	0	9
Cc1nc2cc(Cl)c(Cl)cc2n1CCCO	nt	-1	-2	10	nt	-22*
COC(=O)c1ccc(CN2CC(=O)N3[C@@H](CO)[C@H](c4ccc(-c5ccccc5)cc4)[C@@H]3C2)cc1	nt	nt	nt	nt	nt	-3
Cc1ccccc1N/N=C/c1c(C)nc2ccccn12	26*	-2	-2	-1	nt	-9
O=C(CSc1ccc2nnc(-c3ccccn3)n2n1)N1CCOCC1	-1	nt	nt	8	nt	3
Cc1ccc(S(=O)(=O)N(C)C[C@@H]2Oc3c(NC(=O)Nc4ccccc4)cccc3C(=O)N([C@H](C)CO)C[C@@H]2C)cc1	3	5	4	4	nt	-6
CCOc1ccc2nc(NC(=O)CSc3ccc(Cl)cc3)sc2c1	nt	nt	nt	nt	0	nt
c1coc(-c2nc3ccccc3nc2-c2ccco2)c1	8	9	-13	6	nt	-28*
C[C@H]1CN([C@@H](C)CO)S(=O)(=O)c2ccc(C3=CCCCC3)cc2O[C@@H]1CN(C)S(=O)(=O)c1ccc(F)cc1	-5	-2	33*	8	0	-3
C[C@H]1CN([C@@H](C)CO)C(=O)c2cccc(NC(=O)C3CCCCC3)c2O[C@@H]1CN(C)S(=O)(=O)c1ccc(Cl)cc1	0	3	nt	-2	9	1
COc1ccc(NC(=O)C(C)SCc2ccccc2)cc1OC (centres undefined)	3	4	nt	0	nt	-1
CS/C(=N\S(=O)(=O)c1cccs1)Nc1ccc(F)c(Cl)c1	-6	1	-4	-3	nt	-13
O=C(NC(O)C(=O)c1ccccc1)c1ccc(F)cc1 (centres undefined)	2	-4	1	-1	41*	5
CCc1ccc(N(C(=O)c2csnn2)C(C(=O)NC(C)(C)C)c2ccccn2)cc1 (centres undefined)	1	nt	nt	-6	4	13
COc1ccc(OC)c(S(=O)(=O)NCCc2ccccc2)c1	1	9	15*	-14	nt	-3
C[C@@H]1CN([C@@H](C)CO)C(=O)c2cc(N(C)C)ccc2O[C@@H](C)CCCCO[C@@H]1CN(C)C(=O)Nc1ccccc1	6	3	16*	7	0	0
COc1cccc(NC(=O)C(C)OC(=O)c2n[nH]c3ccccc23)c1 (centres undefined)	1	0	0	-2	nt	-27*
C[C@@H]1CN([C@@H](C)CO)C(=O)c2cccc(NS(=O)(=O)c3ccc(F)cc3)c2O[C@H]1CN(C)S(=O)(=O)c1ccc(Cl)cc1	-1	4	4	14	0	2
C[C@@H]1CN([C@@H](C)CO)C(=O)c2cc(NS(C)(=O)=O)ccc2O[C@H]1CN(C)S(=O)(=O)c1cccs1	-1	-1	1	-5	0	-2
Cc1ccc(C(=O)N/N=C/c2ccc(-c3cccc(Cl)c3)o2)cn1	-3	nt	12	-2	1	-2
O=C(O)C(O)Cc1c[nH]c2ccccc12 (centres undefined)	-1	-1	-3	-2	nt	14
SMILES	MLL AF4-AF9 inh	ERAP1 HTS inh	SIRT5 inh	S100A4 inh HTS	E-selectin induc	rRNA inh HTS
C[C@H]1CN([C@@H](C)CO)C(=O)c2cccc(NS(=O)(=O)c3cn(C)cn3)c2O[C@H]1CN(C)C(=O)Nc1cccc2ccccc12	1	5	2	-5	0	2
COc1ccc(-c2cc(C(=O)N3CCCCCC3)c3cc(C)ccc3n2)cc1	4	0	-32	-1	nt	-9
CC1CC(C)CN(S(=O)(=O)N2CCCC(C(=O)NCCc3ccc(Cl)cc3)C2)C1 (centres undefined)	-4	5	-4	-4	nt	0
COC(=O)C1=C(C)NC(C)=C(C(=O)OC)C1C(=O)OCC(=O)N1c2ccccc2CC1C (centres undefined)	-1	48*	nt	-2	0	-12*
COc1ccc2c3c([nH]c2c1)[C@@H](CO)N(C(=O)Nc1ccc(F)cc1)CC31CN(S(=O)(=O)c2ccc(C)cc2)C1	-8	2	-6	6	0	-1
CCCCN(C)C(=O)c1ccc(CS(=O)(=O)c2ccccc2C)o1	0	-3	nt	1	nt	3
O=C(O)/C=C/C(=O)Nc1nc(-c2ccc3ccccc3c2)cs1	nt	-4	-1	6	nt	-34*
NC(=O)c1ccc(Nc2nnc(-c3ccc(O)cc3)c3ccccc23)cc1	-2	-4	-4	-5	5	-23*
CC(=O)N1[C@H](C(=O)N2CCCCC2)[C@@H](CO)[C@@H]2Cn3c(ccc(-c4ccccc4)c3=O)[C@@H]21	-3	-2	-17	-1	-1	4
C/C(=N/Nc1ccc(C(=O)O)cc1)c1ccc2c(c1)Nc1ccccc1S2	14	2	24*	-5	1	-17
O=C(COC(=O)CNC(=O)c1ccccc1)NC(=O)NC1CCCCC1	6	-6	23*	-3	1	6
Cc1c(N=NC2=C(O)CCCC2=O)c(=O)n(-c2ccccc2)n1C	-7	13	26*	-11	nt	18
Cn1ncc(Cl)c1C(=O)N/N=C/c1ccccn1	-2	0	22*	-10	nt	13
COc1ccc(C#Cc2ccc3c(c2)O[C@H](CN(C)C(=O)Nc2cccc(OC)c2)[C@@H](C)CN([C@H](C)CO)S3(=O)=O)cc1	-9	0	17*	-5	0	0
CC(C)[C@H]1C(=O)N[C@@H](c2ccc3c(c2)OCO3)CC=CC[C@H](C)Oc2ccccc2C(=O)N1C (mixture of isomers)	nt	nt	nt	nt	nt	-3
COc1ccc(CNC(=O)C[C@H]2C[C@@H]3c4cc(NS(C)(=O)=O)ccc4O[C@@H]3[C@H](CO)O2)cc1	-1	4	3	7	0	0
O=C(CNC(=O)c1cccc(F)c1)OCC(=O)N1CCN(C(=O)c2ccco2)CC1	-3	-5	29*	2	nt	11
O=C(O)COc1ccc(/C=C2/SC(=S)N(Cc3ccccc3)C2=O)cc1	12	0	10	-8	nt	-32
